Assay results: ChEMBL document CHEMBL3588768, “Synthesis and bioactivity of tripolinolate A from Tripolium vulgare and its analogs” (Bioorg Med Chem Lett, 2015)
Activity calls are given as the source filed them. The rule behind the calls is not given here.

Assays:
[1] = system: Escherichia coli; experiment: Antimicrobial activity against Escherichia coli after 5 to 12 hrs by micro broth dilution assay; format: functional, organism-based
[2] = system: Staphylococcus aureus; experiment: Antimicrobial activity against Staphylococcus aureus after 5 to 12 hrs by micro broth dilution assay; format: functional, organism-based
[3] = system: U-251; experiment: Antiproliferative activity against human U251 cells after 72 hrs by sulforhodamine B assay; format: functional, cell-based; conditions: for IC50: U-251, 72 h
How it was run: (§1)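 Sulforhodamine B assay on glioma (U251, U87-MG) and colorectal (HCT-15, SW620) cancer cells. Cells were exposed to a range of compound concentrations for 72 h, then stained with SRB. IC50 values were derived from the dose–response. Doxorubicin served as positive control.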

[4] = system: U-87 MG; experiment: Antiproliferative activity against human U87MG cells after 72 hrs by sulforhodamine B assay; format: functional, cell-based, U-87MG ATCC; conditions: for inhibition: U-87MG ATCC; how it was run: as §1
[5] = system: HCT-15; experiment: Antiproliferative activity against human HCT15 cells after 72 hrs by sulforhodamine B assay; format: functional, cell-based; conditions: for IC50: HCT-15, 72 h; how it was run: as §1
[6] = system: SW-620; experiment: Antiproliferative activity against human SW620 cells after 72 hrs by sulforhodamine B assay; format: functional, cell-based; conditions: for IC50: SW-620, 72 h; how it was run: as §1
[7] = system: U-87 MG; experiment: Induction of apoptosis in human U87MG cells assessed as viable cells at 10 uM after 72 hrs by annexin V-FITC/PI staining-based flow cytometric analysis (reference value: 93.12%); format: functional, U-87MG ATCC; conditions: read-out: Activity
[8] = system: U-87 MG; experiment: Induction of apoptosis in human U87MG cells assessed as late apoptotic cells at 10 uM after 72 hrs by annexin V-FITC/PI staining-based flow cytometric analysis (reference value: 3.23%); format: functional, U-87MG ATCC
[9] = system: U-87 MG; experiment: Induction of apoptosis in human U87MG cells assessed as necrotic cells at 10 uM after 72 hrs by annexin V-FITC/PI staining-based flow cytometric analysis (reference value: 0.24%); format: functional, U-87MG ATCC
[10] = system: U-87 MG; experiment: Induction of apoptosis in human U87MG cells assessed as early apoptotic cells at 10 uM after 72 hrs by annexin V-FITC/PI staining-based flow cytometric analysis (reference value: 3.41%); format: functional, U-87MG ATCC
[11] = system: U-87 MG; experiment: Induction of apoptosis in human U87MG cells assessed as total apoptotic cells at 10 uM after 72 hrs by annexin V-FITC/PI staining-based flow cytometric analysis (reference value: 6.64%); format: functional, U-87MG ATCC
[12] = system: U-87 MG; experiment: Induction of apoptosis in human U87MG cells assessed as late apoptotic cells at 40 uM after 72 hrs by annexin V-FITC/PI staining-based flow cytometric analysis (reference value: 3.23%); format: functional, U-87MG ATCC
[13] = system: U-87 MG; experiment: Induction of apoptosis in human U87MG cells assessed as bright blue nuclear pyknosis at 20 uM by DAPI staining; format: functional, cell-based; conditions: U-87MG ATCC
How it was run: (§2)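 U87-MG glioma cells were exposed to compound at 20 µM for 72 h, then double-stained with DAPI and propidium iodide. Cells were viewed by fluorescence microscopy. Condensed bright-blue DAPI nuclei were scored as apoptotic; red PI-stained cells were scored as necrotic.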

[14] = system: U-87 MG; experiment: Induction of apoptosis in human U87MG cells assessed as necrotic cells at 20 uM by PI staining; format: functional, cell-based; conditions: U-87MG ATCC; how it was run: as §2
[15] = system: U-87 MG; experiment: Induction of apoptosis in human U87MG cells assessed as necrotic cells at 40 uM after 72 hrs by annexin V-FITC/PI staining-based flow cytometric analysis (reference value: […]); format: functional, U-87MG ATCC
[16] = system: U-87 MG; experiment: Induction of apoptosis in human U87MG cells assessed as viable cells at 40 uM after 72 hrs by annexin V-FITC/PI staining-based flow cytometric analysis (reference value: 93.12%); format: functional, U-87MG ATCC; conditions: read-out: Activity
[17] = system: U-87 MG; experiment: Induction of apoptosis in human U87MG cells assessed as early apoptotic cells at 40 uM after 72 hrs by annexin V-FITC/PI staining-based flow cytometric analysis (reference value: 3.41%); format: functional, U-87MG ATCC
[18] = system: U-87 MG; experiment: Induction of apoptosis in human U87MG cells assessed as total apoptotic cells at 40 uM after 72 hrs by annexin V-FITC/PI staining-based flow cytometric analysis (reference value: 6.64%); format: functional, U-87MG ATCC
[19] = system: U-87 MG; experiment: Induction of apoptosis in human U87MG cells assessed as viable cells at 20 uM after 72 hrs by annexin V-FITC/PI staining-based flow cytometric analysis (reference value: 93.12%); format: functional, U-87MG ATCC; conditions: read-out: Activity
[20] = system: U-87 MG; experiment: Induction of apoptosis in human U87MG cells assessed as total apoptotic cells at 20 uM after 72 hrs by annexin V-FITC/PI staining-based flow cytometric analysis (reference value: 6.64%); format: functional, U-87MG ATCC
[21] = system: U-87 MG; experiment: Induction of apoptosis in human U87MG cells assessed as late apoptotic cells at 20 uM after 72 hrs by annexin V-FITC/PI staining-based flow cytometric analysis (reference value: 3.23%); format: functional, U-87MG ATCC
[22] = system: U-87 MG; experiment: Induction of apoptosis in human U87MG cells assessed as early apoptotic cells at 20 uM after 72 hrs by annexin V-FITC/PI staining-based flow cytometric analysis (reference value: 3.41%); format: functional, U-87MG ATCC
[23] = system: U-87 MG; experiment: Induction of apoptosis in human U87MG cells assessed as necrotic cells at 20 uM after 72 hrs by annexin V-FITC/PI staining-based flow cytometric analysis (reference value: 0.24%); format: functional, U-87MG ATCC

| Compound | inhibition [1] | inhibition [2] | IC50 [3] [µM] | IC50 [4] [µM] | IC50 [5] [µM] | IC50 [6] [µM] | further results |
| --- | --- | --- | --- | --- | --- | --- | --- |
| CC(C)[C@H](C)/C=C/[C@@H](C)[C@H]1CCC2=C3C=CC4=CC(=O)CC[C@]4(C)[C@H]3CC[C@@]21C | inactive | inactive |  |  |  |  |  |
| CCCC(=O)c1c(O)cc(O)cc1O[C@@H]1O[C@H](CO)[C@@H](O)[C@H](O)[C@H]1O | inactive | inactive | 19.7 | 3.89 | 1.91 | 0.41 |  |
| CCC(=O)OC/C=C/c1ccc(OC(=O)CC)c(OC)c1 | inactive | inactive | 52.6 | 28.8 | 29.6 | 47.4 |  |
| CCCC(=O)Oc1ccc(/C=C/COC(=O)CC(C)C)cc1OC | inactive | inactive |  |  |  |  |  |
| O=C(/C=C/c1ccc(O)c(O)c1)O[C@@H]1[C@H](O)C[C@@](O)(C(=O)O)C[C@H]1OC(=O)/C=C/c1ccc(O)c(O)c1 | inactive | inactive |  |  |  |  |  |
| O=C(/C=C/c1ccc(O)c(O)c1)O[C@@H]1C[C@](O)(C(=O)O)C[C@@H](OC(=O)/C=C/c2ccc(O)c(O)c2)[C@H]1O | inactive | inactive |  |  |  |  |  |
| COC(=O)/C=C/c1ccc(O)c(OC)c1 | inactive | inactive |  |  |  |  |  |
| CC1=C(C)C(=O)C(CC[C@](C)(O)CCC[C@H](C)CCC[C@H](C)CCCC(C)C)=C(C)C1=O | inactive | inactive |  |  |  |  |  |
| COc1cccc2c1C(=O)c1c(O)c3c(c(O)c1C2=O)C[C@@](O)(C(=O)CO)C[C@@H]3O[C@H]1C[C@H](N)[C@H](O)[C@H](C)O1 [DOXORUBICIN] | inactive | inactive | 2.2 | 0.93 | 1.13 | 1.33 | viability at 10 µM [7]: 68.2%; Activity [8]: 11.02%; Activity [9]: 0.6%; Activity [10]: 20.15%; Activity [11]: 31.17% |
| CCCCCCCCCCCCCCCCCCCCOC(=O)/C=C/c1ccc(O)cc1 | inactive | inactive |  |  |  |  |  |
| CCC(=O)Oc1ccc(/C=C/COC(C)=O)cc1OC | inactive | inactive |  |  |  |  |  |
| CCCC(=O)OC/C=C/c1ccc(OC(=O)CC(C)C)c(OC)c1 | inactive | inactive |  |  |  |  |  |
| CC[C@H](C)C(=O)OC/C=C/c1ccc(OC(=O)[C@@H](C)CC)c(OC)c1 | inactive | inactive |  |  |  |  |  |
| O=c1c(O[C@@H]2O[C@H](CO)[C@@H](O)[C@H](O)[C@H]2O)c(-c2ccc(O)cc2)oc2cc(O)cc(O)c12 [ASTRAGALIN] | inactive | inactive | 37.6 | 3.12 | 23.5 | 4.6 |  |
| CCCCCCC(=O)OC/C=C/c1ccc(OC(=O)CCCCCC)c(OC)c1 | inactive | inactive |  |  |  |  |  |
| CCCC(=O)OC/C=C/c1ccc(OC(=O)CCC)c(OC)c1 | inactive | inactive | > 50 | 17.3 | 28.8 | 7.85 |  |
| CCCCCCCC(=O)OC/C=C/c1ccc(OC(=O)CCCCCCC)c(OC)c1 | inactive | inactive |  |  |  |  |  |
| CC(C)[C@@H](C)/C=C/[C@@H](C)[C@H]1CCC2=C3C=CC4=CC(=O)CC[C@]4(C)[C@H]3CC[C@@]21C | inactive | inactive |  |  |  |  |  |

| Compound | inhibition [1] | inhibition [2] | IC50 [3] [µM] | IC50 [4] [µM] | IC50 [5] [µM] | IC50 [6] [µM] | further results |
| --- | --- | --- | --- | --- | --- | --- | --- |
| CCC(=O)OC/C=C/c1ccc(OC(C)=O)c(OC)c1 | inactive | inactive |  |  |  |  |  |
| O=C(/C=C/c1ccc(O)c(O)c1)O[C@H]1[C@H](O)C[C@](O)(C(=O)O)C[C@H]1OC(=O)/C=C/c1ccc(O)c(O)c1 | inactive | inactive |  |  |  |  |  |
| CCCCC(=O)OC/C=C/c1ccc(OC(=O)CCCC)c(OC)c1 | inactive | inactive |  |  |  |  |  |
| COc1cc(/C=C/COC(=O)CC(C)C)ccc1OC(=O)CC(C)C | inactive | inactive |  |  |  |  |  |
| COc1cc(/C=C/COC(=O)C(C)C)ccc1OC(C)=O | inactive | inactive |  |  |  |  |  |
| COc1cc(/C=C/COC(C)=O)ccc1OC(=O)C(C)C | inactive | inactive |  |  |  |  |  |
| COc1cc(/C=C/CO)ccc1O | inactive | inactive |  |  |  |  |  |
| CCCC(=O)Oc1ccc(/C=C/COC(C)=O)cc1OC | inactive | inactive | 45.7 | 10.5 | 17.1 | 7.59 |  |
| COc1cc(/C=C/COC(C)=O)ccc1OC(C)=O | inactive | inactive | 9.71 | 1.06 | 3.26 | 0.36 | Activity [12]: 35.71%; inhibition [3]: Dose-dependent effect; Activity [13]: Active; Activity [14]: Active; inhibition [4]: Dose-dependent effect; Activity [15]: 0.57%; inhibition [5]: Dose-dependent effect; viability at 40 µM [16]: 42.1%; inhibition [6]: Dose-dependent effect; Activity [17]: 21.62%; Activity [18]: 57.33% |
| COc1cc(/C=C/C(=O)O)ccc1O | inactive | inactive |  |  |  |  |  |
| CC[C@H](C)C(=O)OC/C=C/c1ccc(OC(C)=O)c(OC)c1 | inactive | inactive | 28.1 | 15 | 34.1 | 21.9 |  |
| CCCC(=O)OC/C=C/c1ccc(OC(C)=O)c(OC)c1 | inactive | inactive | 33.3 | 18.5 | 22.8 | 10.2 |  |
| COc1cc(/C=C/COC(=O)C(C)C)ccc1OC(=O)C(C)C | inactive | inactive | > 50 | 29.4 | 34.6 | 35.5 |  |
| C/C(=C\CO)CCC[C@H](C)CCC[C@H](C)CCCC(C)C [TRANS-PHYTOL] | inactive | inactive | 27.8 | 8.02 | 22.5 | 5.85 |  |
| CC[C@H](C)C(=O)Oc1ccc(/C=C/COC(C)=O)cc1OC | inactive | inactive | 12.9 | 0.48 | 4.58 | 0.99 | inhibition [3]: Dose-dependent effect; viability at 20 µM [19]: 54.5%; Activity [13]: Active; Activity [14]: Active; inhibition [4]: Dose-dependent effect; Activity [20]: 45.14%; Activity [21]: 36.12%; inhibition [5]: Dose-dependent effect; inhibition [6]: Dose-dependent effect; Activity [22]: 9.02%; Activity [23]: 0.37% |
| CCCCCC(=O)OC/C=C/c1ccc(OC(=O)CCCCC)c(OC)c1 | inactive | inactive |  |  |  |  |  |
| CCCCCCCCCCCCCCCCCCCCOC(=O)/C=C/c1ccc(O)c(OC)c1 | inactive | inactive | 26.8 | 5.24 | 15.1 | 5.25 |  |
